From ChEMBL document CHEMBL1156530, “Novel conantokins from Conus parius venom are specific antagonists of N-methyl-D-aspartate receptors” (J Biol Chem, 2007)
Calls of active or inactive are those of the source. The calls are words filed in the database; no cut-off is given here. Non-standard residues stand in square brackets, D forms with d. Residues, ends and D or L forms follow the SMILES beside them. Gla = N[C@@H](CC(C(=O)O)C(=O)O)C(=O)O; Hyp = O=C(O)[C@@H]1C[C@@H](O)CN1

Tests used:
[1] = biological target: Glutamate receptor ionotropic, NMDA 2D (Rattus norvegicus, UniProt P35439+Q62645); experiment: Inhibition of rat NMDA NR2D receptor expressed in xenopus oocytes coexpressing NMDA NR13b assessed as effect on glycine-induced current response at -70 mV by voltage clamp method; format: cell-based, Oocyte
Sequence of Glutamate receptor ionotropic, NMDA 2D (Q62645 whole entry, the tested form may be a part, one chain of several): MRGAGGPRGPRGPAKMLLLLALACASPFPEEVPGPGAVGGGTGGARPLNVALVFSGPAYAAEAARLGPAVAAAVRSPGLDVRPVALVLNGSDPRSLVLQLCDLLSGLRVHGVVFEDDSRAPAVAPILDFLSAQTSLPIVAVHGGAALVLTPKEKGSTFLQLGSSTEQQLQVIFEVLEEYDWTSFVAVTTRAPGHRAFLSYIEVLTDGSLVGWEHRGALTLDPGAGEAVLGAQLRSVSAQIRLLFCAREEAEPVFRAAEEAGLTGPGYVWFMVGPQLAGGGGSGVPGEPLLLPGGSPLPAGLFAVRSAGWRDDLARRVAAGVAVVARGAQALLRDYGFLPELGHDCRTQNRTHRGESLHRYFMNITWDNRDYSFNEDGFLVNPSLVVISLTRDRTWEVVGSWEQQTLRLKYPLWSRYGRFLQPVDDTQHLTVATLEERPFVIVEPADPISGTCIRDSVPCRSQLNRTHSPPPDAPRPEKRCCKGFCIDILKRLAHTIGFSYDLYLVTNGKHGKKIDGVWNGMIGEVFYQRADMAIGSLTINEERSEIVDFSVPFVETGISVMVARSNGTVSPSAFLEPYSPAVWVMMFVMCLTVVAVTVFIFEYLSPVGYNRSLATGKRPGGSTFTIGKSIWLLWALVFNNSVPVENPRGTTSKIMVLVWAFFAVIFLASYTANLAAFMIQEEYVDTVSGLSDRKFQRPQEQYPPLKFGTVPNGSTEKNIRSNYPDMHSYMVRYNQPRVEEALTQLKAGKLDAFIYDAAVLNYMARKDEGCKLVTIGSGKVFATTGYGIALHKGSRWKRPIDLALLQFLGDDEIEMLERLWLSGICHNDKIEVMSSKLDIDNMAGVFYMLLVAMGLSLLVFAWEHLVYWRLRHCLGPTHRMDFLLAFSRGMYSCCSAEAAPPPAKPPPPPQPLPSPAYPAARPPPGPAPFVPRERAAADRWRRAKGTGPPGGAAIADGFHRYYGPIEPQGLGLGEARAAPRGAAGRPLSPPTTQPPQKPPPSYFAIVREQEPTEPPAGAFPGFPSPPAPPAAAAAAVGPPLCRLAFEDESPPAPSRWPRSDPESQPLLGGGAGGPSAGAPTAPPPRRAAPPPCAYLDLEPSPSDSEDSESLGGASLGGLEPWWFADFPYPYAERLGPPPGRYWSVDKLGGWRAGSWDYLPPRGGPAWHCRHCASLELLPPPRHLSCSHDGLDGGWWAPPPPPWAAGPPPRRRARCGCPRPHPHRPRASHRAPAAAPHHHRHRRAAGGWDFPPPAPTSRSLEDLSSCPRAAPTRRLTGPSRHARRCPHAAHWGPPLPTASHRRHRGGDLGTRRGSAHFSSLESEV
Method in brief: (§1)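 Xenopus oocytes expressing rat NR1-3b with one NR2 subunit (A–D), voltage-clamped at -70 mV. Perfusion was Mg2+-free ND96 (pH 7.2–7.5) with 0.1 mg/ml BSA. Peptide was applied in a static bath for 5–10 min; the agonist-evoked current was then expressed as % of the pre-peptide current. IC50s were taken from concentration-response curves, n ≥ 3 per point.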

[2] = biological target: Glutamate receptor ionotropic, NMDA 2A (Rattus norvegicus, UniProt P35439+Q00959); experiment: Inhibition of rat NMDA NR2A receptor expressed in xenopus oocytes coexpressing NMDA NR13b assessed as effect on glycine-induced current response at -70 mV by voltage clamp method; format: cell-based, Oocyte; method in brief: as §1
Sequence of Glutamate receptor ionotropic, NMDA 2A (Q00959 whole entry, one chain of several): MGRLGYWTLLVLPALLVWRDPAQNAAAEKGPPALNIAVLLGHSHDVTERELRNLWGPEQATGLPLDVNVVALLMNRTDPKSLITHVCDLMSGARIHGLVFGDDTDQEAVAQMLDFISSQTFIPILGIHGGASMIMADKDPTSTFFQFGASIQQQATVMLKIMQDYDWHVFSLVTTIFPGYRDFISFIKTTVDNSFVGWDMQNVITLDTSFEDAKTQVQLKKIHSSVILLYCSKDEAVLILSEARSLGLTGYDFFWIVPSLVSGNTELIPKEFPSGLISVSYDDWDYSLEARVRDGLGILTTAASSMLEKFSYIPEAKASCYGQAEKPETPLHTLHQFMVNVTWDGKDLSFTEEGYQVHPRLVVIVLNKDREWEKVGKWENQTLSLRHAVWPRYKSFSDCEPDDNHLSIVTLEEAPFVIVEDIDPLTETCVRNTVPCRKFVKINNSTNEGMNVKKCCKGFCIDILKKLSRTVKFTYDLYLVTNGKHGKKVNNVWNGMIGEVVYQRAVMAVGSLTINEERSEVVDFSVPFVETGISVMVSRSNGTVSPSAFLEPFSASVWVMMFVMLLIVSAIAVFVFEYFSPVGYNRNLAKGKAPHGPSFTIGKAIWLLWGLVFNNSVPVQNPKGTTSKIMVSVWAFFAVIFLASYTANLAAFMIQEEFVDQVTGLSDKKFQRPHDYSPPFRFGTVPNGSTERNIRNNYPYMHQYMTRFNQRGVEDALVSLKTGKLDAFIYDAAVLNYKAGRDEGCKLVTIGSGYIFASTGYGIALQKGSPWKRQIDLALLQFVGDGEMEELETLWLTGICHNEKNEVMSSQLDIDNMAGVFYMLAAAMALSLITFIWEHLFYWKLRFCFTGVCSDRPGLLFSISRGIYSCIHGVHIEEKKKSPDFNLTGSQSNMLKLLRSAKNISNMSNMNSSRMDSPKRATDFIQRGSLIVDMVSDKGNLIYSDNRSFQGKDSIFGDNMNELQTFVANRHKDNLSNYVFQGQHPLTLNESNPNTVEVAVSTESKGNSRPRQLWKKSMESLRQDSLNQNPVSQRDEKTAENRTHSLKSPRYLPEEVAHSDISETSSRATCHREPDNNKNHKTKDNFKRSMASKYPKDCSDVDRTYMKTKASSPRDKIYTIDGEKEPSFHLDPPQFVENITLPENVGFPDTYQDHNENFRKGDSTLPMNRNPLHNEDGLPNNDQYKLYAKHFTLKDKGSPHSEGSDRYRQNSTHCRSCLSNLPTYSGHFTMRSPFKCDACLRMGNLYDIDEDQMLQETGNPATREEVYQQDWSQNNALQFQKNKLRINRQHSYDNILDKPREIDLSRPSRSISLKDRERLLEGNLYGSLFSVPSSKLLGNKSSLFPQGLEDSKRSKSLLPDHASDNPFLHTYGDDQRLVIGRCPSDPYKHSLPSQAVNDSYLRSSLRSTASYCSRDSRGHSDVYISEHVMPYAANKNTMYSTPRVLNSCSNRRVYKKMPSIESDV

[3] = biological target: Glutamate receptor ionotropic, NMDA 2B (Rattus norvegicus, UniProt P35439+Q00960); experiment: Inhibition of rat NMDA NR2B receptor expressed in xenopus oocytes coexpressing NMDA NR13b assessed as effect on glycine-induced current response at -70 mV by voltage clamp method; format: cell-based, Oocyte; method in brief: as §1
Sequence of Glutamate receptor ionotropic, NMDA 2B (Q00960 whole entry, one chain of several): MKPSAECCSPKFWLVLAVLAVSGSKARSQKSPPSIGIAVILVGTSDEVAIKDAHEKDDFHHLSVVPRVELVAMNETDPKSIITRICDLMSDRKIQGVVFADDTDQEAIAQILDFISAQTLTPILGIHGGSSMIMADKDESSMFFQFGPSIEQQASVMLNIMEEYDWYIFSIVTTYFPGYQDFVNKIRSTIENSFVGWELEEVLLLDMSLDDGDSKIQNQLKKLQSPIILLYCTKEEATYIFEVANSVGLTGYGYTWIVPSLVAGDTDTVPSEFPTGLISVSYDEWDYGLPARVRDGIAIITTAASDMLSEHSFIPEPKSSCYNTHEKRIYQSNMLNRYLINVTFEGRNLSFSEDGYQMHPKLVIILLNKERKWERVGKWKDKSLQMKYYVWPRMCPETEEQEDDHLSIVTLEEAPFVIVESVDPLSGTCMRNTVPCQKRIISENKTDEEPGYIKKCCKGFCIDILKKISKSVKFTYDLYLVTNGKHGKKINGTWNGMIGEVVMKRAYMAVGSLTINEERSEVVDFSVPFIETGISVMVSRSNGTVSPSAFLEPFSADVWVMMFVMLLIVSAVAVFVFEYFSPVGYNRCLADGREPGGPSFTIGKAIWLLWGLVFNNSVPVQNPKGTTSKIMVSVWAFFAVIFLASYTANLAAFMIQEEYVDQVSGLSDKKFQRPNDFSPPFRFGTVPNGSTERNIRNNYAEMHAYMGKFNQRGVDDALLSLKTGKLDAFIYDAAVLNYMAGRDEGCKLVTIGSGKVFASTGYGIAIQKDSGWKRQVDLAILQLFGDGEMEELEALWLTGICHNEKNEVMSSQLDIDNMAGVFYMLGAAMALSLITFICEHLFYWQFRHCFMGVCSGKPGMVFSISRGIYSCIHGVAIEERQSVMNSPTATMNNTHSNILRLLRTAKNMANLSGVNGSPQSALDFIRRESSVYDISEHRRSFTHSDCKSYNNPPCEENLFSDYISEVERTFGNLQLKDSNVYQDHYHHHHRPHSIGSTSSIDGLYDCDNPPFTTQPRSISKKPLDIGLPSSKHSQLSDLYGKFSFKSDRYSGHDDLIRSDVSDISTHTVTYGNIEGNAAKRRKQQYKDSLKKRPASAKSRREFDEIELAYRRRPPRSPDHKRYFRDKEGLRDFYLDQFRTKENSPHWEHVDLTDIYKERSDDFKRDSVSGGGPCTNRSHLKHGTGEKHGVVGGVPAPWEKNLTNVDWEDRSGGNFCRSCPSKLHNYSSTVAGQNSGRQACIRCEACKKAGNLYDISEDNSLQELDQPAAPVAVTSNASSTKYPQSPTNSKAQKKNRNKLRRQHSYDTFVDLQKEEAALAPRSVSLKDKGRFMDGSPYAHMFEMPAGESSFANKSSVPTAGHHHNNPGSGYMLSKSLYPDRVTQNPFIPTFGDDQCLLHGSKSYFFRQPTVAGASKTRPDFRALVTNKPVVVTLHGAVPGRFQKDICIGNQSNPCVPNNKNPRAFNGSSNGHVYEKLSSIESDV

[4] = biological target: Glutamate receptor ionotropic, NMDA 2C (Rattus norvegicus, UniProt P35439+Q00961); experiment: Inhibition of rat NMDA NR2C receptor expressed in xenopus oocytes coexpressing NMDA NR13b assessed as effect on glycine-induced current response at -70 mV by voltage clamp method; format: cell-based, Oocyte; method in brief: as §1
Mus musculus [5] = experiment: Induction of sleep in intracranially dosed 10-day old Swiss-Webster mouse assessed as average onset of deep sleep at 0.5 nmol; format: functional
Method in brief: (§2)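 Intracranial injection of synthetic peptide (0.5, 1 or 5 nmol) in 20 μl normal saline into 10-day-old Swiss-Webster mice, 2–6 per dose. Con-G served as positive control and saline as negative control. Deep-sleep onset was the time at which a mouse no longer tried to right itself after being rolled onto its back; onset times were averaged.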

Rattus norvegicus [6] = species on record: Rattus norvegicus; experiment: Selectivity ratio, IC50 for rat NMDA NR2D receptor to IC50 for rat NMDA NR2B receptor
Method in brief: (§3)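 Ratios of IC50s taken from oocyte concentration-response curves for rat NR1-3b co-expressed with NR2A, NR2B or NR2D, recorded at -70 mV in Mg2+-free ND96 with 5–10-min static-bath peptide application, n ≥ 3 per point.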

Mus musculus [7] = experiment: Induction of sleep in intracranially dosed 10-day old Swiss-Webster mouse assessed as average onset of deep sleep at 5 nmol; format: functional; method in brief: as §2
Rattus norvegicus [8] = species on record: Rattus norvegicus; experiment: Selectivity ratio, IC50 for rat NMDA NR2A receptor to IC50 for rat NMDA NR2D receptor; method in brief: as §3
Mus musculus [9] = experiment: Induction of sleep in intracranially dosed 10-day old Swiss-Webster mouse assessed as average onset of deep sleep at 1 nmol; format: functional; method in brief: as §2
Mus musculus [10] = experiment: Induction of hyperactivity intracranially dosed 24-day old Swiss-Webster mouse; format: functional, organism-based
Method in brief: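 Intracranial injection of 2 nmol peptide in 20 μl normal saline (29-gauge needle) into 24-day-old mice (12.2–12.8 g). An equal volume of saline served as negative control. Mice were watched in cages for hyperactivity: continuous walking, excessive grooming and climbing of the cage wall.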

[11] = biological target: Glutamate receptor ionotropic, NMDA 2B (Rattus norvegicus) (UniProt Q00960); experiment: Inhibition of rat NMDA NR2B receptor expressed in xenopus oocytes coexpressing NMDA NR13b assessed as effect on glycine-induced current response at 1 uM at -70 mV by voltage clamp method; format: cell-based; details: Oocyte
Method in brief: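 Oocytes expressing rat NR1-3b/NR2B, voltage-clamped at -70 mV in Mg2+-free ND96 with 0.1 mg/ml BSA. Baseline currents were recorded, followed by a 10-min static-bath buffer control. Then 1 μM peptide was applied in a static bath for 10 min, and the next agonist-evoked current was expressed as % of the pre-peptide amplitude.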

Row | Compound | IC50 [1] | IC50 [2] | IC50 [3] | IC50 [4] | Activity (Mus musculus [5]) | Ratio IC50 (Rattus norvegicus [6]) | Activity (Mus musculus [7]) | Ratio IC50 (Rattus norvegicus [8]) | Activity (Mus musculus [9]) | Activity (Mus musculus [10]) | Activity [11]
1 | CC[C@H](C)[C@H](NC(=O)[C@H](CCCCN)NC(=O)CNC(=O)[C@H](Cc1ccc(O)cc1)NC(=O)[C@H](CCCCN)NC(=O)[C@H](CC(C)C)NC(=O)[C@H](CCC(N)=O)NC(=O)[C@H](Cc1ccc(O)cc1)NC(=O)[C@H](CC(C(=O)O)C(=O)O)NC(=O)[C@H](CCCN=C(N)N)NC(=O)[C@@H](NC(=O)[C@H](C)NC(=O)[C@H](CC(C(=O)O)C(=O)O)NC(=O)[C@H](C)NC(=O)[C@H](Cc1ccc(O)cc1)NC(=O)[C@H](CC(C(=O)O)C(=O)O)NC(=O)[C@@H]1C[C@@H](O)CN1C(=O)[C@H](CCC(=O)O)NC(=O)[C@@H](N)CC(=O)O)[C@@H](C)CC)C(=O)O (H-DE[Hyp][Gla]YA[Gla]AIR[Gla]YQLKYGKI-OH) | 1 µM | > 10 µM | 0.5 µM | ≥ 10 µM |  |  |  |  |  |  | 
2 | CC[C@H](C)[C@H](NC(=O)[C@H](CCCCN)NC(=O)CNC(=O)[C@H](Cc1ccc(O)cc1)NC(=O)[C@H](CCCCN)NC(=O)[C@H](CC(C)C)NC(=O)[C@H](CCC(N)=O)NC(=O)[C@H](Cc1ccc(O)cc1)NC(=O)[C@H](CC(C(=O)O)C(=O)O)NC(=O)[C@H](CCCNC(=N)N)NC(=O)[C@@H](NC(=O)[C@H](C)NC(=O)[C@H](CC(C(=O)O)C(=O)O)NC(=O)[C@H](C)NC(=O)[C@H](Cc1ccc(O)cc1)NC(=O)[C@H](CC(C(=O)O)C(=O)O)NC(=O)[C@@H]1C[C@@H](O)CN1C(=O)[C@H](CCC(=O)O)NC(=O)[C@@H](N)CC(=O)O)[C@@H](C)CC)C(=O)O (H-DE[Hyp][Gla]YA[Gla]AIR[Gla]YQLKYGKI-OH) |  |  |  |  | 17.5 min | 2 | 9.7 min | > 10 | 14 min | Active | 
3 | CC[C@H](C)[C@H](NC(=O)[C@H](CCCCN)NC(=O)CNC(=O)[C@H](Cc1cnc[nH]1)NC(=O)[C@@H](NC(=O)[C@H](CC(C)C)NC(=O)[C@H](CCC(N)=O)NC(=O)[C@H](Cc1ccc(O)cc1)NC(=O)[C@H](CC(C(=O)O)C(=O)O)NC(=O)[C@H](CCCNC(=N)N)NC(=O)[C@@H](NC(=O)CNC(=O)[C@H](CC(C(=O)O)C(=O)O)NC(=O)[C@H](C)NC(=O)[C@H](Cc1ccc(O)cc1)NC(=O)[C@H](CC(C(=O)O)C(=O)O)NC(=O)[C@H](CC(=O)O)NC(=O)[C@H](CCC(=O)O)NC(=O)CN)[C@@H](C)CC)[C@@H](C)CC)C(=O)O (H-GED[Gla]YA[Gla]GIR[Gla]YQLIHGKI-OH) | 1 µM | > 10 µM | 0.2 µM | ≥ 10 µM | 18 min | 5 | 9 min | > 10 | 12.2 min | Active | Active
4 | CC(C)C[C@H](NC(=O)CNC(=O)[C@H](CC(C(=O)O)C(=O)O)NC(=O)[C@H](C)NC(=O)[C@H](Cc1c[nH]c2ccccc12)NC(=O)[C@H](CCCCN)NC(=O)[C@H](C)NC(=O)[C@@H](NC(=O)[C@H](CC(C(=O)O)C(=O)O)NC(=O)[C@@H]1C[C@@H](O)CN1C(=O)[C@H](CCC(=O)O)NC(=O)CN)C(C)C)C(=O)N[C@@H](CCCN=C(N)N)C(=O)N[C@@H](CC(C(=O)O)C(=O)O)C(=O)N[C@@H](CCCCN)C(=O)N[C@@H](C)C(=O)N[C@@H](C)C(=O)N[C@@H](CO)C(=O)N[C@@H](CC(N)=O)C(N)=O (H-GE[Hyp][Gla]VAKWA[Gla]GLR[Gla]KAASN-NH2) | 8 µM | > 10 µM | 0.5 µM | ≥ 10 µM |  |  |  |  |  |  | 
5 | CC(C)C[C@H](NC(=O)CNC(=O)[C@H](CC(C(=O)O)C(=O)O)NC(=O)[C@H](C)NC(=O)[C@H](Cc1c[nH]c2ccccc12)NC(=O)[C@H](CCCCN)NC(=O)[C@H](C)NC(=O)[C@@H](NC(=O)[C@H](CC(C(=O)O)C(=O)O)NC(=O)[C@@H]1C[C@@H](O)CN1C(=O)[C@H](CCC(=O)O)NC(=O)CN)C(C)C)C(=O)N[C@@H](CCCNC(=N)N)C(=O)N[C@@H](CC(C(=O)O)C(=O)O)C(=O)N[C@@H](CCCCN)C(=O)N[C@@H](C)C(=O)N[C@@H](C)C(=O)N[C@@H](CO)C(=O)N[C@@H](CC(N)=O)C(N)=O (H-GE[Hyp][Gla]VAKWA[Gla]GLR[Gla]KAASN-NH2) |  |  |  |  | 21 min | 16 | 10.7 min | > 10 | 16.5 min | Active | 
6 | CC[C@H](C)[C@H](NC(=O)[C@H](CC(N)=O)NC(=O)[C@H](CC(C(=O)O)C(=O)O)NC(=O)[C@H](CCCNC(=N)N)NC(=O)[C@H](C)NC(=O)[C@H](CC(C)C)NC(=O)[C@H](CC(C(=O)O)C(=O)O)NC(=O)[C@H](C)NC(=O)[C@H](C)NC(=O)[C@H](CCSC)NC(=O)[C@H](CCCCN)NC(=O)[C@H](C)NC(=O)[C@@H](NC(=O)[C@H](CC(C(=O)O)C(=O)O)NC(=O)[C@H](CC(C(=O)O)C(=O)O)NC(=O)[C@H](CCC(=O)O)NC(=O)CN)C(C)C)C(=O)N[C@@H](C)C(=O)N[C@@H](CCCCN)C(=O)NCC(=O)N[C@@H](CS)C(=O)N[C@@H](CCCCN)C(=O)N[C@H](C(=O)N[C@@H](CC(N)=O)C(=O)N[C@@H](CS)C(=O)N[C@@H](Cc1ccc(O)cc1)C(=O)N1CCC[C@H]1C(=O)O)C(C)C [CONANTOKIN-R] | > 10 µM | 1 µM | 1 µM | 7 µM |  | > 10 |  | < 0.1 |  |  | 
